Results reported in ChEMBL document CHEMBL4715828, “Identification of N-benzyltetrahydroisoquinolines as novel anti-neuroinflammatory agents” (2018).
The source made the active and inactive calls. No cut-off for these calls is given here.

Assays:
BV-2 [1] = test: Anti-neuroinflammatory activity in mouse BV2 cells assessed as inhibition of LPS-induced TNF-alpha production by measuring TNF-alpha level at 50 uM preincubated for 1 hr followed by LPS stimulation and measured after 24 hrs by ELISA (reference value: 100 +/- 0%); type: functional; conditions: time 25 hrs
In short: (§1)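 BV2 murine microglia in DMEM:F-12 (1:1) with 10% heat-inactivated FBS and penicillin/streptomycin, 5% CO2, seeded at 5 x 10^5 cells/mL in 12-well plates and attached overnight. Compound in DMSO (0.1% v/v final) added 1 h before LPS (E. coli O55:B5, 100 ng/mL) for 24 h. Medium centrifuged, then assayed by ELISA. Values are % of LPS, mean ± SEM, three experiments.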

BV-2 [2] = test: Anti-neuroinflammatory activity in mouse BV2 cells assessed as inhibition of LPS-induced TNF-alpha production by measuring TNF-alpha level at 1 uM preincubated for 1 hr followed by LPS stimulation and measured after 24 hrs by ELISA (reference value: 100 +/- 0%); type: functional; set-up: scale not given: the % may be the effect or the level left; conditions: time 25 hrs; in short: as §1
BV-2 [3] = test: Anti-neuroinflammatory activity in mouse BV2 cells assessed as inhibition of LPS-induced TNF-alpha production preincubated for 1 hr followed by LPS treatment and measured after 24 hrs by ELISA; type: functional, cell-based; conditions: dose 12-50 µM, time 25.0 hrs; in short: as §1
BV-2 [4] = test: Anti-neuroinflammatory activity in mouse BV2 cells assessed as inhibition of LPS-induced IL-6 production preincubated for 1 hr followed by LPS treatment and measured after 24 hrs by ELISA; type: functional, cell-based; conditions: dose 25-50 µM, time 25.0 hrs; in short: as §1
BV-2 [5] = test: Anti-neuroinflammatory activity in mouse BV2 cells assessed as inhibition of LPS-induced nitrite production preincubated for 1 hr followed by LPS treatment and measured after 24 hrs by Griess assay; type: functional, cell-based; conditions: dose 6-50 µM, time 25.0 hrs
In short: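 BV2 cells seeded at 5 x 10^5 cells/mL in 12-well plates and attached overnight. Compound (0.1% v/v DMSO final) given 1 h before LPS 100 ng/mL for 24 h. Medium centrifuged to remove floating cells, then nitrite read by Griess kit. Mean ± SEM from three experiments.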

Microglia [6] = test: Anti-neuroinflammatory activity in primary mouse microglia cells assessed as reduction in LPS-induced IL-1beta mRNA expression at 100 uM preincubated for 1 hr followed by LPS treatment for 2 hrs by qPCR analysis; type: functional, cell-based; conditions: time 3.0 hrs
In short: (§2)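 Primary microglia come from cortical cells of 1-2-day neonatal mice, grown in DMEM/F12 with 10% FBS and 2 mM glutamine, plus 5 ng/ml GM-CSF from day 3. Cells shaken off at day 13-14, plated at 5 x 10^5 cells/mL and attached overnight. Compound given 1 h before LPS 100 ng/mL for 2 or 4 h, then RNA extracted and qPCR run. Mean ± SEM, three experiments.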

Microglia [7] = test: Anti-neuroinflammatory activity in primary mouse microglia cells assessed as reduction in LPS-induced IL-1beta mRNA expression at 100 uM preincubated for 1 hr followed by LPS treatment for 4 hrs by qPCR analysis; type: functional, cell-based; conditions: time 5.0 hrs; in short: as §2
Microglia [8] = test: Anti-neuroinflammatory activity in primary mouse microglia cells assessed as reduction in LPS-induced IL-23p19 mRNA expression at 100 uM preincubated for 1 hr followed by LPS treatment for 2 hrs by qPCR analysis; type: functional, cell-based; conditions: time 3.0 hrs; in short: as §2
Microglia [9] = test: Anti-neuroinflammatory activity in primary mouse microglia cells assessed as reduction in LPS-induced IL-23p19 mRNA expression at 100 uM preincubated for 1 hr followed by LPS treatment for 4 hrs by qPCR analysis; type: functional, cell-based; conditions: time 5.0 hrs; in short: as §2
Microglia [10] = test: Anti-neuroinflammatory activity in primary mouse microglia cells assessed as reduction in LPS-induced IL-12p35 mRNA expression at 100 uM preincubated for 1 hr followed by LPS treatment for 2 hrs by qPCR analysis; type: functional, cell-based; conditions: time 3.0 hrs; in short: as §2
Microglia [11] = test: Anti-neuroinflammatory activity in primary mouse microglia cells assessed as reduction in LPS-induced IL-12p35 mRNA expression at 100 uM preincubated for 1 hr followed by LPS treatment for 4 hrs by qPCR analysis; type: functional, cell-based; conditions: time 5.0 hrs; in short: as §2
Microglia [12] = test: Anti-neuroinflammatory activity in primary mouse microglia cells assessed as reduction in LPS-induced IL-12p40 mRNA expression at 100 uM preincubated for 1 hr followed by LPS treatment for 2 hrs by qPCR analysis; type: functional, cell-based; conditions: time 3.0 hrs; in short: as §2
Microglia [13] = test: Anti-neuroinflammatory activity in primary mouse microglia cells assessed as reduction in LPS-induced IL-12p40 mRNA expression at 100 uM preincubated for 1 hr followed by LPS treatment for 4 hrs by qPCR analysis; type: functional, cell-based; conditions: time 5.0 hrs; in short: as §2
Microglia [14] = test: Anti-neuroinflammatory activity in primary mouse microglia cells assessed as reduction in LPS-induced GM-CSF mRNA expression at 100 uM preincubated for 1 hr followed by LPS treatment for 2 hrs by qPCR analysis; type: functional, cell-based; conditions: time 3.0 hrs; in short: as §2
Microglia [15] = test: Anti-neuroinflammatory activity in primary mouse microglia cells assessed as reduction in LPS-induced GM-CSF mRNA expression at 100 uM preincubated for 1 hr followed by LPS treatment for 4 hrs by qPCR analysis; type: functional, cell-based; conditions: time 5.0 hrs; in short: as §2
Microglia [16] = test: Anti-neuroinflammatory activity in primary mouse microglia cells assessed as reduction in LPS-induced TNF mRNA expression at 100 uM preincubated for 1 hr followed by LPS treatment for 2 hrs by qPCR analysis; type: functional, cell-based; conditions: time 3.0 hrs; in short: as §2
Microglia [17] = test: Anti-neuroinflammatory activity in primary mouse microglia cells assessed as reduction in LPS-induced TNF mRNA expression at 100 uM preincubated for 1 hr followed by LPS treatment for 4 hrs by qPCR analysis; type: functional, cell-based; conditions: time 5.0 hrs; in short: as §2
Microglia [18] = test: Anti-neuroinflammatory activity in primary mouse microglia cells assessed as reduction in LPS-induced IL6 mRNA expression at 100 uM preincubated for 1 hr followed by LPS treatment for 2 hrs by qPCR analysis; type: functional, cell-based; conditions: time 3.0 hrs; in short: as §2
Microglia [19] = test: Anti-neuroinflammatory activity in primary mouse microglia cells assessed as reduction in LPS-induced IL6 mRNA expression at 100 uM preincubated for 1 hr followed by LPS treatment for 4 hrs by qPCR analysis; type: functional, cell-based; conditions: time 5.0 hrs; in short: as §2

SMILES | TNF-alpha level (% of LPS control) (BV-2 [1]) [%] | other results
Cc1cccc(C)c1CN1CCc2cc3c(cc2C1)OCO3 | 101 | 
COc1ccc(CC2NCCc3cc4c(cc32)OCO4)cc1OC (centres undefined) | 77 | 
COc1ccc2cc3[n+](cc2c1OC)CCc1cc2c(cc1-3)OCO2.[Cl-] [BERBERINE CHLORIDE] |  | Activity (BV-2 [2]): 25%
COc1ccc2c(c1)CCN(Cc1c(OC)cccc1OC)C2 | 64 | 
COc1ccc2c(c1OC)CN1CCc3cc4c(cc3C1C2)OCO4 (centres undefined) [TETRAHYDROBERBERINE] | 45 | 
COc1cccc(OC)c1C(=O)N1CCc2cc3c(cc2C1)OCO3 | 73 | 
COc1cccc(CN2CCc3ccccc3C2)c1OC | 95 | 
COc1ccc(CN2CCc3cc4c(cc3C2)OCO4)c(OC)c1 | 103 | 
COc1ccc2c(c1)CN(Cc1c(OC)cccc1OC)CC2 | 82 | 
COc1cccc(CN2CCc3cc4c(cc3C2)OCO4)c1OC | 61 | 
COc1cc(CN2CCc3cc4c(cc3C2)OCO4)cc(OC)c1 | 89 | 
COc1cccc(OC)c1CN1CCc2cc3c(cc2C1)OCO3 | 39 | Activity (BV-2 [3]): Dose-dependent effect; Activity (BV-2 [4]): Dose-dependent effect; Activity (BV-2 [5]): Dose-dependent effect; Activity (Microglia [6]): Active; Activity (Microglia [7]): Active; Activity (Microglia [8]): Active; Activity (Microglia [9]): Active; Activity (Microglia [10]): Active; Activity (Microglia [11]): Active; Activity (Microglia [12]): inactive; Activity (Microglia [13]): inactive; Activity (Microglia [14]): Active; Activity (Microglia [15]): Active; Activity (Microglia [16]): inactive; Activity (Microglia [17]): inactive; Activity (Microglia [18]): Active; Activity (Microglia [19]): Active
COc1cccc(OC)c1CN1CCc2ccccc2C1 | 78 | 
FC(F)(F)c1ccc(CN2CCc3cc4c(cc3C2)OCO4)cc1 | 102 | 
COc1cccc(CN2CCc3cc4c(cc3C2)OCO4)c1 | 78 | 
COc1ccccc1CN1CCc2cc3c(cc2C1)OCO3 | 78 | 
Clc1cccc(Cl)c1CN1CCc2cc3c(cc2C1)OCO3 | 107 | 
COc1ccc(CC2c3cc4c(cc3CC[N+]2(C)C)OCO4)cc1OC.[I-] (centres undefined) | 97 | 
COc1ccc2c(c1OC)C[N+]1(Cc3ccccc3)CCc3cc4c(cc3C1C2)OCO4.[Br-] (centres undefined) | 22 | 
c1ccc(CN2CCc3cc4c(cc3C2)OCO4)cc1 | 90 | 
COc1ccc(CN2CCc3cc4c(cc3C2)OCO4)cc1 | 88 | 
COc1ccc(CC2c3cc4c(cc3CCN2C)OCO4)cc1OC (centres undefined) | 77 | 
